Results published in ChEMBL document CHEMBL4346701, “Synthesis and biological evaluation of tryptophan-derived rhodanine derivatives as PTP1B inhibitors and anti-bacterial agents” (Eur J Med Chem, 2019).
pIC50: −log10 of the molar value. In brackets after ≈: the same amount, converted by molar mass.

Assays:
[1] = target: T1, Tyrosine-protein phosphatase non-receptor type 1 (Homo sapiens, UniProt P18031); test: Inhibition of human recombinant GST-tagged PTP1B expressed in Escherichia coli BL21 (DE3) using pNPP as substrate measured for 2 mins by colorimetric analysis
T1 sequence (P18031 whole entry): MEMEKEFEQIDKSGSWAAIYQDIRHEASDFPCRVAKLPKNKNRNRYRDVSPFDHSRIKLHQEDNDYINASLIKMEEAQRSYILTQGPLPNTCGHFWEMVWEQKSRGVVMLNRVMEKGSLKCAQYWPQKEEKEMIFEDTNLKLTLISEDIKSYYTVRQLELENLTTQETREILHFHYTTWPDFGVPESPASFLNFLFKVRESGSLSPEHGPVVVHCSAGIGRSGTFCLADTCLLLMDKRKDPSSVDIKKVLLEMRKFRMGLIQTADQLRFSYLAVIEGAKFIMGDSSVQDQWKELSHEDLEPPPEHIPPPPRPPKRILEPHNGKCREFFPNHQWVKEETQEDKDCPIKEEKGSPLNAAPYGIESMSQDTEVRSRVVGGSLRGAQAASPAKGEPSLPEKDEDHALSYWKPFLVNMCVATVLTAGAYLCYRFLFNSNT

[2] = target: T2, Tyrosine-protein phosphatase non-receptor type 2 (Homo sapiens, UniProt P17706); test: Inhibition of human recombinant GST-tagged TCPTP (catalytic domain […] residues) expressed in Escherichia coli BL21 (DE3) using pNPP as substrate measured for 2 mins by colorimetric analysis
T2 sequence (P17706 whole entry): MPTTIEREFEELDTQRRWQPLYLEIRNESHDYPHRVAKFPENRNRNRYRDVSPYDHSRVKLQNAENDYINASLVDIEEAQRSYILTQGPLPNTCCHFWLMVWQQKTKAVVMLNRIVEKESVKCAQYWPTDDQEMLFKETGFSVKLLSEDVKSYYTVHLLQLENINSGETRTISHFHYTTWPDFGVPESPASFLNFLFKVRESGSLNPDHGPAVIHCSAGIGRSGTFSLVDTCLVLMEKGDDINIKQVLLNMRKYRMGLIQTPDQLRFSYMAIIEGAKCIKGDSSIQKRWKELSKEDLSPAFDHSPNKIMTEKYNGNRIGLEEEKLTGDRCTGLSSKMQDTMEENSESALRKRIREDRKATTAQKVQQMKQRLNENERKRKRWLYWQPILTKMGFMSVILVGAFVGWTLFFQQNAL

[3] = target: T3, M-phase inducer phosphatase 2 (Homo sapiens, UniProt P30305); test: Inhibition of human recombinant GST-tagged CDC25B expressed in Escherichia coli BL21 (DE3) using pNPP as substrate measured for 2 mins by colorimetric analysis
T3 sequence (P30305 whole entry): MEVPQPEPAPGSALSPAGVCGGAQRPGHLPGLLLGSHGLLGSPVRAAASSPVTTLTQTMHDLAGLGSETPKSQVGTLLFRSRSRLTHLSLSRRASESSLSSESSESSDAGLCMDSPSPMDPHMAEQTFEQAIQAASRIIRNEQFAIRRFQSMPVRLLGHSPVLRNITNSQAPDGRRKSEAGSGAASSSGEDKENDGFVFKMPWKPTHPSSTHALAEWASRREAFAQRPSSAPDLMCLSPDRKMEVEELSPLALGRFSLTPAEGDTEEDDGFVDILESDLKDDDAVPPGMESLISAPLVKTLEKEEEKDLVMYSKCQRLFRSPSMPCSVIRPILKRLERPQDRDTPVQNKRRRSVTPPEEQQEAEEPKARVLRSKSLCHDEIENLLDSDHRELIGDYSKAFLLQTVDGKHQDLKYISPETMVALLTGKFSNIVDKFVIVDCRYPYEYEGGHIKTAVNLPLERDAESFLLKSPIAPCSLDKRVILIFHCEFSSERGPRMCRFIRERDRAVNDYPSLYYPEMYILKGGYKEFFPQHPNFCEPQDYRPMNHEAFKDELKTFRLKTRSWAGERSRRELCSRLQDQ
Outline: (§1)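 pNPP hydrolysis assay. IC50 was derived by regression analysis and given as mean ± SD of three replications.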

[4] = target: Tyrosine-protein phosphatase non-receptor type 6 (Homo sapiens, UniProt P29350); test: Inhibition of human recombinant GST-tagged SHP1 (catalytic domain 244 to 570 residues) expressed in Escherichia coli BL21 (DE3) using pNPP as substrate measured for 2 mins by colorimetric analysis; outline: as §1
Chain of Tyrosine-protein phosphatase non-receptor type 6 (P29350 whole entry, the tested form may be a part): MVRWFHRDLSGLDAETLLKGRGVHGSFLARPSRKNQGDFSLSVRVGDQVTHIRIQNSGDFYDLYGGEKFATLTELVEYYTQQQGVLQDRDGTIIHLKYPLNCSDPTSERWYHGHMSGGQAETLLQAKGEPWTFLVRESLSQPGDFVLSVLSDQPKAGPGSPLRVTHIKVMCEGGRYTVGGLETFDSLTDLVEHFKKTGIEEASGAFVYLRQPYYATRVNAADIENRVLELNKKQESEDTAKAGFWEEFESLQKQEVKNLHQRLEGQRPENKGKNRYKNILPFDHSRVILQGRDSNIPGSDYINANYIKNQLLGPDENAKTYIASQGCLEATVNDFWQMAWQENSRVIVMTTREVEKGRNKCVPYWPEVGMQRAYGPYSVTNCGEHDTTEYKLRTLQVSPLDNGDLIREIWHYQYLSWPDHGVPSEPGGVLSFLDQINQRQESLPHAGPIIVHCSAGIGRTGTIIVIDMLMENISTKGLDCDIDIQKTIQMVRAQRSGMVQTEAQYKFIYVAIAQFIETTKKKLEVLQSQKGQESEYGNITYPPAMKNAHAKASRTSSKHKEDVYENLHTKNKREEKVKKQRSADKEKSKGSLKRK

[5] = target: T4, Tyrosine-protein phosphatase non-receptor type 11 (Homo sapiens, UniProt Q06124); test: Inhibition of human recombinant GST-tagged SHP2 (catalytic domain […] residues) expressed in Escherichia coli BL21 (DE3) using pNPP as substrate measured for 2 mins by colorimetric analysis; outline: as §1
T4 sequence (Q06124 whole entry): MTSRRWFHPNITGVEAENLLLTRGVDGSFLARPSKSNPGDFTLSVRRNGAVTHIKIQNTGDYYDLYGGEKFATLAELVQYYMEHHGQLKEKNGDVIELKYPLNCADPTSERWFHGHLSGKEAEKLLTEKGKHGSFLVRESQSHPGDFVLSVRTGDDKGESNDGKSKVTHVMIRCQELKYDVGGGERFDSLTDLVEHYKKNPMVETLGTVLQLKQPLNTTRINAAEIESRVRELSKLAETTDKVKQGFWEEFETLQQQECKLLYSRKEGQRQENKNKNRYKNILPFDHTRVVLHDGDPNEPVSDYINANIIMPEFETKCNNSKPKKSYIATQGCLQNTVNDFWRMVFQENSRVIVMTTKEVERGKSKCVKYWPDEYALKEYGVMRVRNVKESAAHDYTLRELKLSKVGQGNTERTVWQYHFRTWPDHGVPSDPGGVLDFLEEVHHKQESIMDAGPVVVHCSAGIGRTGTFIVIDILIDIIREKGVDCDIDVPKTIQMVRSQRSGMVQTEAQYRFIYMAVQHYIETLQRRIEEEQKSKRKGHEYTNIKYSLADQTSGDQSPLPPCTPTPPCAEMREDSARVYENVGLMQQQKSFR

Staphylococcus aureus [6] = test: Antibacterial activity against Staphylococcus aureus RN4220 assessed as reduction in bacterial cell growth incubated for 24 hrs by ELISA; assay type: functional; conditions: RN4220, 24 h
Outline: (§2)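 MICs determined by serial dilution in 96-well microtiter plates. The strain panel included Gram-positive S. aureus strains and multidrug-resistant clinical isolates. Gatifloxacin, moxifloxacin, norfloxacin and oxacillin served as antibacterial positive controls.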

Staphylococcus aureus [7] = test: Antibacterial activity against Staphylococcus aureus KCTC209 assessed as reduction in bacterial cell growth incubated for 24 hrs by ELISA; assay type: functional; conditions: KCTC209, 24 h; outline: as §2
Staphylococcus aureus [8] = test: Antibacterial activity against Staphylococcus aureus KCTC503 assessed as reduction in bacterial cell growth incubated for 24 hrs by ELISA; assay type: functional; conditions: KCTC503, 24 h; outline: as §2
Streptococcus mutans = test: Antibacterial activity against Streptococcus mutans KCTC3289 assessed as reduction in bacterial cell growth incubated for 24 hrs by ELISA; assay type: functional; conditions: KCTC3289, 24 h
Outline: (§3)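 MIC determined by serial dilution in 96-well microtiter plates. Strains used were E. coli 1924 and P. aeruginosa 2742 (Gram-negative), S. mutans 3289 (Gram-positive) and the fungus C. albicans 7535. Gatifloxacin, moxifloxacin, norfloxacin and oxacillin served as antibacterial reference agents, and fluconazole as the antifungal reference.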

Escherichia coli = test: Antibacterial activity against Escherichia coli 1924 assessed as reduction in bacterial cell growth incubated for 24 hrs by ELISA; assay type: functional; conditions: Escherichia coli, 1924, 24 h; outline: as §3
Pseudomonas aeruginosa = test: Antibacterial activity against Pseudomonas aeruginosa 2742 assessed as reduction in bacterial cell growth incubated for 24 hrs by ELISA; assay type: functional; conditions: Pseudomonas aeruginosa, 2742, 24 h; outline: as §3
Candida albicans = test: Antifungal activity against Candida albicans 7535 assessed as reduction in bacterial cell growth incubated for 24 hrs by ELISA; assay type: functional; conditions: Candida albicans, 7535, 24 h; outline: as §3
Staphylococcus aureus [9] = test: Antibacterial activity against Methicillin-resistant Staphylococcus aureus CCARM 3167 assessed as reduction in bacterial cell growth incubated for 24 hrs by ELISA; assay type: functional; conditions: CCARM 3167, 24 h; outline: as §2
Staphylococcus aureus [10] = test: Antibacterial activity against Methicillin-resistant Staphylococcus aureus CCARM 3506 assessed as reduction in bacterial cell growth incubated for 24 hrs by ELISA; assay type: functional; conditions: CCARM 3506, 24 h; outline: as §2
Staphylococcus aureus [11] = test: Antibacterial activity against Quinolone-resistant Staphylococcus aureus CCARM 3505 assessed as reduction in bacterial cell growth incubated for 24 hrs by ELISA; assay type: functional; conditions: CCARM 3505, 24 h; outline: as §2
Staphylococcus aureus [12] = test: Antibacterial activity against Quinolone-resistant Staphylococcus aureus CCARM 3519 assessed as reduction in bacterial cell growth incubated for 24 hrs by ELISA; assay type: functional; conditions: CCARM 3519, 24 h; outline: as §2
Staphylococcus aureus [13] = test: Potency index, ratio of MIC of gatifloxacin to MIC of compound for antibacterial activity against Staphylococcus aureus KCTC503 assessed as reduction in bacterial cell growth incubated for 24 hrs by ELISA; assay type: functional

Compound | pIC50 [1] | pIC50 [2] | pIC50 [3] | pIC50 [4] | pIC50 [5] | MIC (Staphylococcus aureus [6]) | MIC (Staphylococcus aureus [7]) | MIC (Staphylococcus aureus [8]) | MIC (Streptococcus mutans) | MIC (Escherichia coli) | MIC (Pseudomonas aeruginosa) | MIC (Candida albicans) | MIC (Staphylococcus aureus [9]) | MIC (Staphylococcus aureus [10]) | MIC (Staphylococcus aureus [11]) | MIC (Staphylococcus aureus [12]) | Ratio (Staphylococcus aureus [13])
O=C(O)C(Cc1c[nH]c2ccccc12)N1C(=O)/C(=C/c2ccc3cc(OCc4ccc(F)cc4)ccc3c2)SC1=S (stereo unspecified) | 6.35 | 5.95 | 6.42 | 5.82 | 5.37 | 1 µg/mL (≈ 1.72 µM) | 4 µg/mL (≈ 6.86 µM) | 2 µg/mL (≈ 3.43 µM) | 2 µg/mL (≈ 3.43 µM) | 2 µg/mL (≈ 3.43 µM) | > 64 µg/mL | > 64 µg/mL | 2 µg/mL (≈ 3.43 µM) | 2 µg/mL (≈ 3.43 µM) | 2 µg/mL (≈ 3.43 µM) | 2 µg/mL (≈ 3.43 µM) | 
O=C(O)C(Cc1c[nH]c2ccccc12)N1C(=O)/C(=C/c2cccc(OCc3ccccc3)c2)SC1=S (stereo unspecified) | 5.08 |  |  |  |  | 4 µg/mL (≈ 7.77 µM) | 8 µg/mL (≈ 15.5 µM) | 8 µg/mL (≈ 15.5 µM) | 8 µg/mL (≈ 15.5 µM) | 8 µg/mL (≈ 15.5 µM) | > 64 µg/mL | > 64 µg/mL | 8 µg/mL (≈ 15.5 µM) | 8 µg/mL (≈ 15.5 µM) | 8 µg/mL (≈ 15.5 µM) | 8 µg/mL (≈ 15.5 µM) | 
O=C(O)C(Cc1c[nH]c2ccccc12)N1C(=O)/C(=C/c2cccc(OCc3ccc(Br)cc3)c2)SC1=S (stereo unspecified) | 5.57 |  |  |  |  | 2 µg/mL (≈ 3.37 µM) | 4 µg/mL (≈ 6.74 µM) | 4 µg/mL (≈ 6.74 µM) | 4 µg/mL (≈ 6.74 µM) | 8 µg/mL (≈ 13.5 µM) | > 64 µg/mL | > 64 µg/mL | 8 µg/mL (≈ 13.5 µM) | 8 µg/mL (≈ 13.5 µM) | 8 µg/mL (≈ 13.5 µM) | 4 µg/mL (≈ 6.74 µM) | 
COc1cc(/C=C2\SC(=S)N(C(Cc3c[nH]c4ccccc34)C(=O)O)C2=O)ccc1OCc1ccc(C)cc1 (stereo unspecified) | 5.44 |  |  |  |  | 2 µg/mL (≈ 3.58 µM) | 2 µg/mL (≈ 3.58 µM) | 4 µg/mL (≈ 7.16 µM) | 2 µg/mL (≈ 3.58 µM) | 2 µg/mL (≈ 3.58 µM) | > 64 µg/mL | > 64 µg/mL | 4 µg/mL (≈ 7.16 µM) | 2 µg/mL (≈ 3.58 µM) | 2 µg/mL (≈ 3.58 µM) | 8 µg/mL (≈ 14.3 µM) | 
O=C(O)C(Cc1c[nH]c2ccccc12)N1C(=O)/C(=C/c2cccc(OCc3ccc(Cl)cc3Cl)c2)SC1=S (stereo unspecified) | 5.77 |  |  |  |  | 4 µg/mL (≈ 6.85 µM) | 4 µg/mL (≈ 6.85 µM) | 8 µg/mL (≈ 13.7 µM) | 4 µg/mL (≈ 6.85 µM) | 8 µg/mL (≈ 13.7 µM) | > 64 µg/mL | > 64 µg/mL | 8 µg/mL (≈ 13.7 µM) | 8 µg/mL (≈ 13.7 µM) | 4 µg/mL (≈ 6.85 µM) | 4 µg/mL (≈ 6.85 µM) | 
O=C(O)C(Cc1c[nH]c2ccccc12)N1C(=O)/C(=C/c2cccc(OCc3ccc(Cl)cc3)c2)SC1=S (stereo unspecified) | 5.24 |  |  |  |  | 2 µg/mL (≈ 3.64 µM) | 2 µg/mL (≈ 3.64 µM) | 2 µg/mL (≈ 3.64 µM) | 2 µg/mL (≈ 3.64 µM) | 2 µg/mL (≈ 3.64 µM) | > 64 µg/mL | > 64 µg/mL | 2 µg/mL (≈ 3.64 µM) | 4 µg/mL (≈ 7.29 µM) | 2 µg/mL (≈ 3.64 µM) | 4 µg/mL (≈ 7.29 µM) | 2
O=C(O)C(Cc1c[nH]c2ccccc12)N1C(=O)/C(=C/c2ccc(OCc3ccccc3)cc2)SC1=S (stereo unspecified) | 5.26 |  |  |  |  | 4 µg/mL (≈ 7.77 µM) | 8 µg/mL (≈ 15.5 µM) | 8 µg/mL (≈ 15.5 µM) | 4 µg/mL (≈ 7.77 µM) | 8 µg/mL (≈ 15.5 µM) | > 64 µg/mL | > 64 µg/mL | 8 µg/mL (≈ 15.5 µM) | 8 µg/mL (≈ 15.5 µM) | 8 µg/mL (≈ 15.5 µM) | 8 µg/mL (≈ 15.5 µM) | 
COc1cc(/C=C2\SC(=S)N(C(Cc3c[nH]c4ccccc34)C(=O)O)C2=O)ccc1OCc1ccc(Cl)cc1 (stereo unspecified) | 5.36 |  |  |  |  | 2 µg/mL (≈ 3.45 µM) | 4 µg/mL (≈ 6.91 µM) | 4 µg/mL (≈ 6.91 µM) | 4 µg/mL (≈ 6.91 µM) | 4 µg/mL (≈ 6.91 µM) | > 64 µg/mL | > 64 µg/mL | 4 µg/mL (≈ 6.91 µM) | 4 µg/mL (≈ 6.91 µM) | 4 µg/mL (≈ 6.91 µM) | 4 µg/mL (≈ 6.91 µM) | 
